B1: tRNA (parent)
chain: GUUCCGUUGGCGUAAUGGUAACGCGUCUCCCUCCUAAGGAGAAGACUGCGGGUUCGAGUCCCGUACGGAACG

This sample holds only a part of the variants without activity. A value given as a limit tells only on which side of the number the result lay.

Variants of B1 are the subject of the series. Briefly: yeast fitness relative to wild type (ratio to wild type); higher = fitter; tRNA-Arg(CCU), competitive growth, 37 C, YPD. Summed up:
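For this measurement, the tRNA-Arg(CCU) gene was varied by chemical synthesis at a 3% per-site mutation rate across 69 sites, and each variant was placed at the native genomic locus in Saccharomyces cerevisiae. The pooled strains went through a 24-hour competition in YPD at 37°C in six parallel replicates, with amplicons from start and end populations read by 100-nucleotide paired-end sequencing. Darwinian fitness relative to wild type followed from the change in each genotype's frequency. Genotypes needed ≥ 100 starting reads, and estimates < 0.5 were set to 0.5.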
On to G17A C22U C29A A36G A45U, for which the yeast fitness was at most 0.5.
To C22A C29U C33G C46U C62U belongs at most 0.5; to C5A C66U, 0.857; to A14C A15G G44C C60A, at most 0.5.
For G9A C30U G52A the value was at most 0.5; for U8A G9C A57C, 0.701.
On to G12C A14G A15C G52C, for which the yeast fitness was at most 0.5.
For C34U G41A U47A G58C G63C G67A the value was at most 0.5.
To C5G A14U G38A A40U G50C C60G A70G belongs at most 0.5; to G41C A43U, 0.957; to U7G A14C, 0.532.
For C4U C5U A37U C46U C61U C66U the value was at most 0.5; for C46U C60G, 0.627.
Regarding C27G U53G A70G, the yeast fitness was at most 0.5.
Consider G67A A69G, for which the yeast fitness was determined as 0.974.
To G10C A43C U53A belongs at most 0.5; to A20U C29G, 0.721.
U19G G25A G67A: the yeast fitness turned out to be 0.934.
For C4U C49G G50C, the yeast fitness was at most 0.5.
On to G6A A15C A20U C61G, for which the yeast fitness came to 0.565.
For C5U C24G the value was 0.571; for U2A A57C, 0.607; for C5G C29U, 0.793.
For C27G C46U A70C the value was 0.729.
With C11U U32A, the yeast fitness was found to be 0.772.
For C5A C24U U35C C61A the value was at most 0.5; for G10C C11G C24G G48C, at most 0.5.
In the case of G6A C11G A21G C24A G52A C60A A69G, the yeast fitness was at most 0.5.
To A36G A43C U64C belongs 0.687.
To U16A U47C C66U belongs 0.893.
With C29G C49U, the yeast fitness was 0.718.
For U13C A14G C24G the value was at most 0.5.
For the variant C5A G9A U32C, the yeast fitness came to 0.602.
Turning to C29U G44A, the yeast fitness is 0.818.
To A15G C30A U59C C62U G68U belongs at most 0.5; to U8C G9A U13A A15G A37U C46U G68A, at most 0.5.
To C34U G38A G44C belongs at most 0.5; to C5G G44C U64C, 0.586; to G17C C31U A42C U53G, at most 0.5.
To G17A U35G A65U belongs at most 0.5; to U8A C29G U32C, at most 0.5; to C4G A20U C61G, at most 0.5.
U47G G51A: the yeast fitness is 0.588.
For G12A U35A G58A C66G G68A the value was at most 0.5.
For C5A A20U C55U C61U A65G, the yeast fitness was at most 0.5.
For G25U A36U G56C A65C the value was 0.521; for U13C G39A, 0.982; for A37C A45G, 0.818.
For C24U A57G C61G the value was at most 0.5; for C4G C11G U26A U54A C60U, at most 0.5.
For G6A G9C C11G C34U A57G the value was 0.54; for C5G G17C G25A G51A, at most 0.5; for U13A G23C C27G, 0.504.
C24A C30U G38C G58C: the yeast fitness is at most 0.5.
As for U7A G23A C62U, the yeast fitness is at most 0.5.
Consider C46A C49U G63C, for which the yeast fitness stood at 0.694.
To U8C C30G A69C belongs at most 0.5; to U2C G68C, 0.963.
For C5G G39A U47G C49G A69C the value was 0.764; for C30A C62U A70U, 0.709.
In the case of C4A G6A C29G, the yeast fitness was 0.549.
To U7G C30A G48A belongs 0.673.
Regarding G25A C62U, the yeast fitness amounted to 0.931.
For A14U C24G A36U the value was at most 0.5; for C33U A36G C55U A69C, at most 0.5.
Turning to U8G C11A C30U A57U, the yeast fitness came out at 0.613.
As to U13A A21C A42G C62A A69U, the yeast fitness was at most 0.5.
To U2C G9A A20G belongs 1.07; to C4G C55A A57U, at most 0.5.
As to G18C U53C A57C, the yeast fitness was at most 0.5.
As for U2G C34G C49G C61U A69G, the yeast fitness was at most 0.5.
In the case of U2A U47G G50C, the yeast fitness was at most 0.5.
On to G17A C34U C55G, for which the yeast fitness was 0.508.
For U28C C30G the value was 0.667.
For G38A A42C A45C C62A the value was at most 0.5; for C4G A14G C33U, at most 0.5; for U7A G10A C33A A36C C61U C66U, at most 0.5.
Regarding C22A G23A C34U A57C C66U A69C, the yeast fitness amounted to 0.548.
As for C4U U8A U13C C46A, the yeast fitness turned out to be 0.619.
Turning to G9A G48C G52A, the yeast fitness was at most 0.5.
To U7G C11U G12C C33U U64A G68C belongs at most 0.5; to U26A A36C C61U, at most 0.5.
For C34U G44C A45G U47G the value was at most 0.5.
To U2C G63C belongs 0.747; to C22U C49U G58A, 0.621; to C31U C49G A69C, 0.636.
Regarding C4A U13A G18A G52A C55G, the yeast fitness is at most 0.5.
For G12U A36G G63A A69U the value was 0.604.
To A20U C27A A40G A69U belongs at most 0.5; to C31G G56C, 0.632.
For U16A C22A C29U A36G A45C the value was at most 0.5; for G10C G44A A70C, at most 0.5; for C11G C34G U59C, at most 0.5.
For C4U A20C A65C, the yeast fitness worked out at 0.719.
As to C5G G50A C55G A65C, the yeast fitness worked out at 0.551.
Take U16C A20U: the yeast fitness amounted to 0.889.
To A21C A45U G52A belongs 0.503.
For G23A A36U G39C the value was 0.518.
For A37C C46U the value was 0.946; for U16A A42C U54A, at most 0.5; for U19C C31A A36C G44A A57U, at most 0.5.
With C5G G17A A20C C49G G51A, the yeast fitness is at most 0.5.
To C34A A37U G63C belongs at most 0.5; to U8A C24U A40U A42G A45U, at most 0.5; to A14G A40U, 0.904.
For C30U A40G the value was 0.914; for C5U C34G A45U U53G A57G, 0.672.
For C4U C24G A42C, the yeast fitness was at most 0.5.
To G12A belongs 0.999.
To C11A C61A belongs 0.613; to C5G C11A A20U C29A A37C, at most 0.5; to G10A A15G G38C, at most 0.5.
For C5U A43C A69C the value was 0.802.
Take G10C G63A G68C: the yeast fitness was at most 0.5.
For the variant C49U G67U A69C, the yeast fitness came to 0.542.
G10C G12A: the yeast fitness stood at 0.757.
As to C5A C11U C30A A57G, the yeast fitness was at most 0.5.
To A15G G63C A69U belongs 0.651; to A14C C55U C61G C62G, 0.571.
Take U54C C62A: the yeast fitness is 0.595.
To U7C C22U C49U C55A belongs at most 0.5; to A14U A36U G38A, at most 0.5; to G50C G58A C66U, 0.538.
Turning to U3A G25A A69C, the yeast fitness stood at 0.773.
To C24G U28G C46G C66U belongs at most 0.5; to U7A A36U A37U, 0.768; to A15C A20G G25C C29U U35C A43U, at most 0.5.
For G17C G39C C66U A70U the value was at most 0.5; for A15U C22A A43G G51C, at most 0.5.
For C11G C31U A42U A70U the value was at most 0.5.
Take C5A C31G G51A: the yeast fitness was found to be 0.577.
Consider C4G U28A C33G, for which the yeast fitness was at most 0.5.
For A21G C33U G51C the value was at most 0.5; for C11A A14U C30G, at most 0.5; for U2G A14G C62G A70U, at most 0.5.
In the case of C46A G58C U59C, the yeast fitness was 0.545.
To C31U C62A belongs 0.776.
Turning to C24A C31U A42C, the yeast fitness is 0.529.
Consider C5U A21G U28C A36G A69G, for which the yeast fitness was 0.599.
For U7A G10C G52A U54C C60G the value was 0.518; for A21U A36G A45C, 0.581; for A20C C24A C29G C34G G56A A65G A69C, 0.856.
For the variant C4U U16A A20C U54A G67U, the yeast fitness was at most 0.5.
For U7A A20G C46G the value was 0.507; for C30U A37U G52A C61G, at most 0.5.
In the case of A45C C62G, the yeast fitness was found to be 0.718.
For C22G C61U G68A the value was at most 0.5.
With U13A A15G A21C C22G C30G A37U, the yeast fitness was found to be 0.636.
To C22A C24G G67C G68A belongs at most 0.5; to U3G U13C A14U C29A, 0.672.
For G17C C31U A42C C49A the value was 0.534; for U3A C55U G68C, 0.573; for G18C G44A G68A, at most 0.5.
As for G9A C11G U32C A69C, the yeast fitness is at most 0.5.
To C31U G58A belongs 0.965; to U8C A36C, 0.577; to C33A C49U C66U, 0.524.
To U16A A37C belongs 0.653; to G25A U32A C49U U53A, at most 0.5; to U7G U26G C33G U59A U64C, 0.502.
Regarding C55A G68U A69U, the yeast fitness was at most 0.5.
For C4G C33G U35C U59A A69U the value was at most 0.5; for A15G U35A A57G G58U C62G, at most 0.5.
For the variant G25A G58C C66U, the yeast fitness is 0.778.
For C31G C33G C34U G68A the value was 0.603; for U7A C30A C31G A43U U54G C62G, at most 0.5; for C5A G25C C30U, 0.576.
